{"data": "Published values from different studies", "Urease": "Urease (Canavalia ensiformis, UniProt P07374)", "Adora2a": "Adenosine receptor A2a (Adora2a, Rattus norvegicus, UniProt P30543)", "AGTR2": "Type-2 angiotensin II receptor (AGTR2, Homo sapiens, UniProt P50052)", "note": "Lines come from different studies, so protocols differ."}
{"Compound": "Oc1ccccc1OCc1nn2c(-c3cccc(Br)c3)nnc2s1", "target": "Urease", "test": "enzyme activity, inhibitor", "Ki [µM]": 2.25}
{"Compound": "O=C1c2ccccc2CCCN1CCCCN1CCN(c2ccccn2)CC1", "target": "D(1A) dopamine receptor (DRD1, Homo sapiens, UniProt P21728)", "test": "cell-free assay, radioligand", "Ki [µM]": 1.26}
{"Compound": "COc1ccc(-c2c(C#N)c(N)nc(SCc3cccc(C)n3)c2C#N)cc1", "target": "Adora2a", "test": "ligand displacement, radioligand", "conditions": "cell membranes", "Ki [µM]": 0.048}
{"Compound": "CC(=O)NO", "target": "Urease", "test": "enzyme activity, inhibitor", "Ki [µM]": 18.1}
{"Compound": "COc1ccc(-c2c(C#N)c(N)nc3sc(C(N)=O)c(N)c23)cc1", "target": "Adora2a", "test": "ligand displacement, radioligand", "conditions": "cell membranes", "Ki [µM]": 0.561}
{"Compound": "CCC(C)[C@H](NC(=O)c1ccc(C)c(C(=O)N(CC)CC)c1)C(=O)O (stereo in doubt)", "target": "AGTR2", "test": "ligand displacement in cells, radioligand", "Ki [µM]": 2.4}
{"Compound": "N#Cc1c(N)nc2sc(C(N)=O)c(N)c2c1-c1ccc2c(c1)OCO2", "target": "Adora2a", "test": "ligand displacement, radioligand", "conditions": "cell membranes", "Ki [µM]": 1.06}
{"Compound": "CCCN1CCCn2c1nc1c2c(=O)n(C)c(=O)n1C", "target": "Adora2a", "test": "ligand displacement, radioligand", "conditions": "cell membranes", "Ki [µM]": 1.29}
{"Compound": "CCc1nc2cc(OCCCCN3CCC(c4cccc(Cl)c4Cl)CC3)ccc2s1", "target": "Sodium-dependent serotonin transporter (SLC6A4, Homo sapiens, UniProt P31645)", "test": "ligand displacement, radioligand", "Ki [µM]": 0.58}
{"Compound": "C#CCN1CCCn2c1nc1c2c(=O)n(C)c(=O)n1C", "target": "Adora2a", "test": "ligand displacement, radioligand", "conditions": "cell membranes", "Ki [µM]": 7.4}
{"Compound": "CCc1ccc(C(=O)N[C@H](C(=O)O)C(C)CC)cc1C(=O)N(Cc1ccccc1)Cc1ccccc1 (stereo in doubt)", "target": "AGTR2", "test": "ligand displacement in cells, radioligand", "Ki [µM]": 4.4}
{"Compound": "CCCCCCN1CCCn2c1nc1c2c(=O)n(C)c(=O)n1C", "target": "Adora2a", "test": "ligand displacement, radioligand", "conditions": "cell membranes", "Ki [µM]": 0.82}
{"Compound": "N#Cc1c(N)nc(SCC(N)=O)c(C#N)c1-c1ccc(O)cc1", "target": "Adora2a", "test": "ligand displacement, radioligand", "conditions": "cell membranes", "Ki [µM]": 0.338}
{"Compound": "CCC(C)[C@H](NC(=O)c1cccc(C(=O)N(CC)CC)c1)C(=O)O (stereo in doubt)", "target": "AGTR2", "test": "ligand displacement in cells, radioligand", "Ki [µM]": 22}
{"Compound": "CCCCN1CCCn2c1nc1c2c(=O)n(CCC)c(=O)n1CCC", "target": "Adora2a", "test": "ligand displacement, radioligand", "conditions": "cell membranes", "Ki [µM]": 0.3}
{"Compound": "CCc1ccc(C(=O)N[C@H](C(=O)O)C(C)CC)cc1C(=O)N(CC)Cc1ccccc1 (stereo in doubt)", "target": "AGTR2", "test": "ligand displacement in cells, radioligand", "Ki [µM]": 8.3}
{"Compound": "CCCCn1c(=O)c2[nH]c(C34CC5CC(CC3C5)C4)nc2n(CCCO)c1=O", "target": "Adora2a", "test": "ligand displacement, radioligand", "conditions": "cell membranes", "Ki [µM]": 0.371}
